Screening results from PubChem.
Jurkat tox 60K: cytotoxic compounds reducing Jurkat cell viability; AID 463; inhibition, % at 4 µM; actives 1.2% (n = 56,000); Jurkat E6.1 viability, ATP luminescence, 48 h;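 active = inhibition above the mean inhibition of all tested compounds plus 3 SD, cut at about 28% in these data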
HEK293 NFkB inh: lowers PMA/ionomycin-induced NF-kB signal in HEK293 cells. HEK-293 NF-kB luciferase reporter, luminescence. inhibition, % at 3 µM. actives 0.21% (n = 62,000);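 active = inhibition above the mean of all tested compounds plus 3 SD, cut at about 40% in these data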
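Material: HEK-293 cells with stable firefly luciferase reporter driven by four HIV NF-kB elements / Also added: PMA plus ionomycin mix as NF-kB-activating stimulus / Compound dosing: 3 µM once, 0.30% DMSO / Times: 1 h pretreatment, 16 h stimulation, 37 °C / Signal: luminescence / Evaluation: per-plate % inhibition versus controls / Benchmarks: DMSO and 10 µM reference inhibitor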
RORa activator: activators of human nuclear receptor RORA | CHO-K1 Gal4-RORA LBD luciferase reporter, luminescence; percent increase over mock-subtracted basal signal | activation, % at 10 µM | actives 1.5% (n = 65,000) | AID 560;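 active = activation above the mean of all tested compounds plus 3 SD, cut at about 49% in these data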
SF1 activator: activates the human nuclear receptor SF-1. Q13285. CHO-K1 Gal4-SF-1 LBD luciferase reporter; % increase over DMSO SF-1-specific signal. activation, % at 10 µM. actives 1.9% (n = 65,000). AID 522;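 active = activation above the mean activation of all tested compounds plus 3 SD, cut at about 50% in these data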
Target sequence (Q13285 whole entry, looked up, the tested form may be a part): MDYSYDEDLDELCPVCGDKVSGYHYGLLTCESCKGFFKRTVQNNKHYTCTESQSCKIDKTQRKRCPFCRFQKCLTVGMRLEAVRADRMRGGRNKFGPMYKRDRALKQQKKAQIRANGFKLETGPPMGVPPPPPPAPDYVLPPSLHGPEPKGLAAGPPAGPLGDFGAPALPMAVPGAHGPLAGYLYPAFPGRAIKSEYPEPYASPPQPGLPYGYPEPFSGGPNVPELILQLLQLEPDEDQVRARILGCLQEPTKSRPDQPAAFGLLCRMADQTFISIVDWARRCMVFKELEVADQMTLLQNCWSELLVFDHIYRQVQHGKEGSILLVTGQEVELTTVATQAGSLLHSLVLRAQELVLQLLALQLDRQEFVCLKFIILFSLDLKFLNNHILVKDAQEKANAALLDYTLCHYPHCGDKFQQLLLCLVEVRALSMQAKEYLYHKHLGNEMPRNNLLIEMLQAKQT
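Material: CHO-K1 cells with Gal4–hSF-1 LBD chimera plus Gal4-driven luciferase / Input: 4,000 CHO-K1 cells per well / Incubation: compound exposure 20 h at 37 °C / Signal: luminescence read 15 min after SteadyLite luciferase reagent, after room-temperature equilibration / Read-out: percent activation versus DMSO / Benchmarks: DMSO negative control and −SF1 background wells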
A number is an active result; . = inactive; / = no result given. Sampled rows, rich in hits. Any-hit rate of the full collection: about 3.9%.

SMILES	Jurkat tox 60K	HEK293 NFkB inh	RORa activator	SF1 activator
CCN(c1ccccc1)c1ncnc2c1cnn2-c1ccccc1	.	.	59	59
CCOc1ccc(OCc2ccc(C(=O)Nc3ccc(Cl)cn3)o2)cc1	.	.	.	.
Nc1nonc1-c1noc(COc2ccccc2Cl)n1	.	.	87.9	68.6
CC(=O)c1ccc(C(C)(C)c2ccc(C(C)=O)s2)s1	.	.	.	.
O=C(CN(C(=O)c1ccc2c(c1)OCCO2)c1ccccc1)NCC1CCCO1 (stereo unspecified)	.	.	.	.
CC1(C)Cc2nc3sc4c(SCC(=O)NCc5ccco5)ncnc4c3cc2CO1	77.6	.	.	81.0
Cc1nc2c(sc3nc4c(cc32)COC(C)(C)C4)c(=O)n1CC(=O)NCc1ccco1	/	.	101.0	133.7
COCCN(CCOC)c1ncnc2c1cnn2-c1ccc(Cl)cc1	/	.	55.0	.
Fc1ccc(Cc2nnc(-c3cccs3)o2)cc1	.	.	63	.
CCOCC(=O)Nc1ccc2c(c1)OCCO2	.	.	.	.
O=C(CSc1ncnc2sc3c(c12)CCCCC3)NCc1ccco1	37.6	.	.	.
Cc1sc2nc(CN(Cc3cccs3)C(=O)C3CC3)[nH]c(=O)c2c1C	.	.	.	.
Cc1cc(NC(=O)CCCSc2nc(-c3ccco3)cc(C(F)(F)F)n2)no1	.	.	.	.
COc1ccc2sc(NC(=O)CC(C)C)nc2c1	.	.	.	65.5
O=C(CSc1nnc(-c2cccs2)o1)N1CCOCC1	.	.	.	.
CCN(CC)C(=O)CSc1ncnc2c(-c3cccs3)nsc12	.	.	.	68
Cn1c(NC(=O)CCc2ccccc2)cc(=O)n(C)c1=O	.	.	60.5	56.3
COc1ccc(OC)c2sc(NC(=O)c3ccc(Cl)s3)nc12	.	.	.	.
COc1ccc(CC(NC(C)=O)C(=O)NC2CCN(S(=O)(=O)c3ccccc3)CC2)cc1OC (stereo unspecified)	.	.	.	.
Cn1c(=O)c2c(nc(SC3C(=O)CC(C)(C)CC3=O)n2C)n(C)c1=O	.	.	.	.
CC(C)(C)n1ncc2c(=O)n(CC(=O)NCc3ccco3)cnc21	.	.	.	50
CCCCOC(=O)c1ccc(NC(=O)c2ccoc2C)cc1	.	.	.	.
CCOc1ccc(Nc2cc(C)nc(-n3nc(C)cc3C)n2)cc1	99	.	.	.
CCOc1ncccc1C(=O)OCC(=O)c1cc(C)n(Cc2ccco2)c1C	.	.	90.8	56.8
CCSc1nnc(NC(=O)c2ccco2)s1	.	.	53	.
SMILES	Jurkat tox 60K	HEK293 NFkB inh	RORa activator	SF1 activator
COc1ccccc1OCC(=O)Nc1cccc(-c2nc3ccccc3o2)c1	.	.	.	61.4
COc1cc2cc3c(N)c(C(=O)NCc4ccco4)sc3nc2cc1OC	.	.	80.4	.
CN(C)c1ccc(NC(=O)CCCc2ccccc2)cc1	.	.	49.9	.
Cc1nc2sc(C(c3ccccc3)N3CCN(CCO)CC3)c(O)n2n1 (stereo unspecified)	.	.	.	.
CCc1cccc(NC(=O)Nc2cccs2)c1	.	.	63	.
c1ccc(CNc2ncnc3c2cnn3-c2ccccc2)cc1	85	.	91	77
Cc1ccc2c(c1)c1ncnc(N3CCC4(CC3)OCCO4)c1n2C	.	.	62.1	67.3
CCOc1ccc(NC2c3ccccc3C(=O)N2Cc2ccco2)cc1 (stereo unspecified)	.	.	.	.
COc1cccc(-c2nnc(NC(C)=O)o2)c1	.	.	.	.
O=C(C1CCN(S(=O)(=O)c2cccc3cccnc23)CC1)N1CCN(c2ccc(Cl)cc2)CC1	38	.	.	.
CCn1c(Cn2nnc(-c3ccccc3)n2)nnc1SCC(=O)Nc1cccc(C(C)=O)c1	.	.	.	.
Cn1c(CSc2nc3ccccc3s2)n[nH]c1=S	.	.	.	.
CCSc1nnc(NC(=O)c2ccccn2)s1	76	.	.	.
O=C(NCC1COc2ccccc2O1)c1ccccc1 (stereo unspecified)	.	.	70.3	51.6
Cc1cc(NCCCN2CCOCC2)n2ncc(-c3ccc(Cl)cc3)c2n1	.	.	61.7	70.1
Clc1ccc(Nc2ncnc3c2cnn3-c2ccccc2)cc1	.	.	71.9	.
COc1cc(C2Nc3ccc4ncccc4c3C3=C2C(=O)CCC3)ccc1O (stereo unspecified)	80.9	.	.	.
Cc1csc(NC(=O)Nc2cccc(Cl)c2)n1	.	.	70	63
CCOc1ccc2nc(NC(=O)C(CC)Sc3nc(C)cc(=O)[nH]3)sc2c1 (stereo unspecified)	.	.	51.8	.
Cc1cccc(OCc2nc(-c3nonc3N)no2)c1C	.	.	81.3	.
O=C(NCC(=O)N(c1ccccc1)C(C(=O)NCC1CCCO1)c1ccccc1)c1ccco1 (stereo unspecified)	.	.	.	.
COCCN1C(=O)c2oc3cc(C)c(C)cc3c(=O)c2C1c1ccc(O)cc1 (stereo unspecified)	.	.	.	.
N#C/C(C(=O)N1CCCCC1)=C1\Nc2ccccc2S1	/	/	.	50.5
CC1CCN(C(=O)CSc2ccc3nnc(-c4ccc(F)cc4)n3n2)CC1	.	.	.	.
COc1ccc2c(C=Nc3c(C)n(C)n(-c4ccccc4)c3=O)c(O)n(Cc3ccco3)c(=O)c2c1	.	.	.	.
SMILES	Jurkat tox 60K	HEK293 NFkB inh	RORa activator	SF1 activator
O=C(Cc1ccc2cccnc2c1)c1ccc(O)cc1O	.	.	59.6	.
O=C(Nc1nc(-c2ccccn2)cs1)c1ccc(S(=O)(=O)N2CCCCC2)cc1	54	.	.	.
COc1cc(C(=O)Nc2ccc3c(c2)OCCO3)ccc1OC(F)F	.	.	75.5	63.8
CCNC(=O)NC(=O)COc1ccccc1C#N	.	.	.	54.4
c1ccc2c(c1)CCCN2c1nc2ccccc2n2cnnc12	.	.	.	54.5
COc1cccc(NC2=NC3(CCCCC3)N=C(N)N2)c1	.	.	.	.
CCCCN(CCCC)CCNC(=O)Cc1nc2c(c(=O)[nH]c(=O)n2C)n1C	.	.	.	.
CN1C(=O)c2c(sc3c2CCCC3)NC1c1ccccc1O (stereo unspecified)	/	/	.	.
c1ccc(-c2cccc(-c3ccccn3)n2)nc1	87	86	.	.
Clc1ccc(COn2nnc3ccccc32)c(Cl)c1	.	45.3	.	.
O=C(Nc1nc(-c2ccccn2)cs1)c1ccc(Cl)s1	48	.	.	.
COc1cccc2sc(Nc3nnc(-c4ccccc4Cl)o3)nc12	67.3	.	.	.
O=C(O)CCC(=O)c1ccc2c(c1)OCCO2	.	.	.	.
CCOC(=O)Cc1csc2nc3sc(C)c(C)c3c(=O)n12	.	.	.	.
CN(C)c1ccnc(NCc2ccccc2)c1C#N	.	.	.	.
CC(=O)Nc1nc2ccc(-c3nc4ccccc4o3)cc2s1	.	.	69.1	.
N#Cc1cccc(NC(=O)Nc2cccs2)c1	.	.	.	.
O=C(c1ccncc1)N(Cc1cc2ccccc2[nH]c1=O)C1CCCCC1	46.8	.	.	.
O=C(CN1CCC(n2nnc3cc(F)ccc32)CC1)NCc1ccco1	.	.	.	.
O=C(Nc1ccccc1)N1CCCC(c2nc(-c3cccs3)no2)C1 (stereo unspecified)	.	.	.	.
